Laboratory results taken from ChEMBL document CHEMBL5674883, “The Heterochromatin Landscape in Migrating Cells and the Importance of H3K27me3 for Associated Transcriptome Alterations” (Cells, 2018).

Experiments:
Assay type in all cases: cell-based
[1] = biological target: Histone-lysine N-methyltransferase EZH2 (Mus musculus) (UniProt Q61188); test: Inhibition of EZH2 in mouse B16-F1 migrating cells assessed as fold change in H3K27me3-independent regulated Fosl2-mRNA expression at 3 uM measured by […] analysis relative to control cells
Chain of Histone-lysine N-methyltransferase EZH2 (Mus musculus) (Q61188 whole entry): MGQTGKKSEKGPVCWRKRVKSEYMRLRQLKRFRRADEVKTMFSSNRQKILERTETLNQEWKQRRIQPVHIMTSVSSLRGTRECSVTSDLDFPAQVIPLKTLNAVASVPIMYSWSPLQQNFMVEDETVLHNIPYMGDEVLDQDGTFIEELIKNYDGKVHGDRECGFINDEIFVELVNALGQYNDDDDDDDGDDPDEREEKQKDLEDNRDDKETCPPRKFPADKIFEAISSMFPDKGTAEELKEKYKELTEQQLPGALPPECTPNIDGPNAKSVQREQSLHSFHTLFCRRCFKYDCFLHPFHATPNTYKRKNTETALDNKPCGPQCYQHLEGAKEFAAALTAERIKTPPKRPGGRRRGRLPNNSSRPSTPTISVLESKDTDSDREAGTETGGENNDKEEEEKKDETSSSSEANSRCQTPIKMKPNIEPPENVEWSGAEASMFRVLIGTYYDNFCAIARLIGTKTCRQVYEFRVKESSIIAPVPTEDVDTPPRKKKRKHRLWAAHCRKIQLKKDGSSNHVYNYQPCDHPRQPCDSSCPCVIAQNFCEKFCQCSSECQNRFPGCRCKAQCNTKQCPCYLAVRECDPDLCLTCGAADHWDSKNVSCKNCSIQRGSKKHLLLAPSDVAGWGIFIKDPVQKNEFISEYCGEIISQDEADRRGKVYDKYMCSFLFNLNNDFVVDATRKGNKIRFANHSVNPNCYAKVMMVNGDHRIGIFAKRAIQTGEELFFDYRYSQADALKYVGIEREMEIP
How it was run: (§1)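 Confluent B16-F1 cells on fibronectin-coated plates were scratched at multiple sites, washed once with DMEM and left to migrate 3 h in growth medium (37 °C, 7% CO2); unscratched cells served as control. GSK343 (3 µM) was added 3 h before lysis. Poly A mRNA was sequenced (RNA-seq), with 5 replicates for untreated and 3 for treated cells. Differential expression was called by linear model with batch correction, at FDR <0.05 and fold change ≥1.3.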

[2] = biological target: Histone-lysine N-methyltransferase EZH2 (Mus musculus) (UniProt Q61188); test: Inhibition of EZH2 in mouse B16-F1 migrating cells assessed as fold change in H3K27me3-buffered regulated Gm28989-mRNA expression at 3 uM measured by […] analysis relative to control cells
How it was run: (§2)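 Confluent B16-F1 cells on fibronectin-coated plates, cultured at 37 °C and 7% CO2, were scratched at multiple sites to induce migration. They were then held 3 h in growth medium containing 3 µM GSK343, with the inhibitor added 3 h before lysis. Unscratched cells served as controls. Poly A mRNA was analysed by RNA-seq (n=3 GSK343, n=5 controls). Linear models removed batch effects, and buffered genes were those altered only under GSK343 (FDR <0.05, fold change >1.3).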

[3] = biological target: Histone-lysine N-methyltransferase EZH2 (Mus musculus) (UniProt Q61188); test: Inhibition of EZH2 in mouse B16-F1 migrating cells assessed as fold change in H3K27me3-buffered regulated Hunk-mRNA expression at 3 uM measured by […] analysis relative to control cells; how it was run: as §2
[4] = biological target: Histone-lysine N-methyltransferase EZH2 (Mus musculus) (UniProt Q61188); test: Inhibition of EZH2 in mouse B16-F1 migrating cells assessed as fold change in H3K27me3-buffered regulated Snhg5-mRNA expression at 3 uM measured by […] analysis relative to control cells; how it was run: as §1
[5] = biological target: Histone-lysine N-methyltransferase EZH2 (Mus musculus) (UniProt Q61188); test: Inhibition of EZH2 in mouse B16-F1 migrating cells assessed as fold change in H3K27me3-buffered regulated Pcf11-mRNA expression at 3 uM measured by […] analysis relative to control cells; how it was run: as §2
[6] = biological target: Histone-lysine N-methyltransferase EZH2 (Mus musculus) (UniProt Q61188); test: Inhibition of EZH2 in mouse B16-F1 migrating cells assessed as fold change in H3K27me3-buffered regulated Fam184b-mRNA expression at 3 uM measured by […] analysis relative to control cells; how it was run: as §2
[7] = biological target: Histone-lysine N-methyltransferase EZH2 (Mus musculus) (UniProt Q61188); test: Inhibition of EZH2 in mouse B16-F1 migrating cells assessed as fold change in H3K27me3-independent regulated Csrnp1-mRNA expression at 3 uM measured by […] analysis relative to control cells; how it was run: as §1
[8] = biological target: Histone-lysine N-methyltransferase EZH2 (Mus musculus) (UniProt Q61188); test: Inhibition of EZH2 in mouse B16-F1 migrating cells assessed as fold change in H3K27me3-buffered regulated Ptp4a1-mRNA expression at 3 uM measured by […] analysis relative to control cells; how it was run: as §2
[9] = biological target: Histone-lysine N-methyltransferase EZH2 (Mus musculus) (UniProt Q61188); test: Inhibition of EZH2 in mouse B16-F1 migrating cells assessed as fold change in H3K27me3-buffered regulated Rbl1-mRNA expression at 3 uM measured by […] analysis relative to control cells; how it was run: as §2
[10] = biological target: Histone-lysine N-methyltransferase EZH2 (Mus musculus) (UniProt Q61188); test: Inhibition of EZH2 in mouse B16-F1 migrating cells assessed as fold change in H3K27me3-buffered regulated Rhobtb3-mRNA expression at 3 uM measured by […] analysis relative to control cells; how it was run: as §1
[11] = biological target: Histone-lysine N-methyltransferase EZH2 (Mus musculus) (UniProt Q61188); test: Inhibition of EZH2 in mouse B16-F1 migrating cells assessed as fold change in H3K27me3-buffered regulated Cntrob-mRNA expression at 3 uM measured by […] analysis relative to control cells; how it was run: as §2
[12] = biological target: Histone-lysine N-methyltransferase EZH2 (Mus musculus) (UniProt Q61188); test: Inhibition of EZH2 in mouse B16-F1 migrating cells assessed as fold change in H3K27me3-buffered regulated Mef2d-mRNA expression at 3 uM measured by […] analysis relative to control cells; how it was run: as §2
[13] = biological target: Histone-lysine N-methyltransferase EZH2 (Mus musculus) (UniProt Q61188); test: Inhibition of EZH2 in mouse B16-F1 migrating cells assessed as fold change in H3K27me3-dependent regulated Cxxc5-mRNA expression at 3 uM measured by […] analysis relative to control cells; how it was run: as §1
[14] = biological target: Histone-lysine N-methyltransferase EZH2 (Mus musculus) (UniProt Q61188); test: Inhibition of EZH2 in mouse B16-F1 migrating cells assessed as fold change in H3K27me3-buffered regulated Itpk1-mRNA expression at 3 uM measured by […] analysis relative to control cells; how it was run: as §2
[15] = biological target: Histone-lysine N-methyltransferase EZH2 (Mus musculus) (UniProt Q61188); test: Inhibition of EZH2 in mouse B16-F1 migrating cells assessed as fold change in H3K27me3-buffered regulated Ndufv3-mRNA expression at 3 uM measured by […] analysis relative to control cells; how it was run: as §2
[16] = biological target: Histone-lysine N-methyltransferase EZH2 (Mus musculus) (UniProt Q61188); test: Inhibition of EZH2 in mouse B16-F1 migrating cells assessed as fold change in H3K27me3-buffered regulated Mpp7-mRNA expression at 3 uM measured by […] analysis relative to control cells; how it was run: as §2
[17] = biological target: T1, RNA polymerase II (Mus musculus) (UniProt P08775+Q8CFI7+P97760+A0A3Q4L2S8+Q80UW8+P61219+P62488+Q923G2+P60898+O08740+Q63871+P62876); test: Inhibition of RNA polymerase II in mouse B16-F1 migrating cells assessed as fold change in Cenpc1-RNA stability at 0.1 mM measured by […] analysis relative to control cells
[18] = biological target: T1, RNA polymerase II (Mus musculus); test: Inhibition of RNA polymerase II in mouse B16-F1 migrating cells assessed as fold change in Mastl-RNA stability at 0.1 mM measured by ChIP-seq analysis relative to control cells
[19] = biological target: T1, RNA polymerase II (Mus musculus); test: Inhibition of RNA polymerase II in mouse B16-F1 migrating cells assessed as fold change in Arf6-RNA stability at 0.1 mM measured by […] analysis relative to control cells
[20] = biological target: T1, RNA polymerase II (Mus musculus); test: Inhibition of RNA polymerase II in mouse B16-F1 migrating cells assessed as fold change in Rpl14-RNA stability at 0.1 mM measured by […] analysis relative to control cells
[21] = biological target: T1, RNA polymerase II (Mus musculus); test: Inhibition of RNA polymerase II in mouse B16-F1 migrating cells assessed as fold change in Mbtd1-RNA stability at 0.1 mM measured by ChIP-seq analysis relative to control cells
[22] = biological target: T1, RNA polymerase II (Mus musculus); test: Inhibition of RNA polymerase II in mouse B16-F1 migrating cells assessed as fold change in Bpnt1-RNA stability at 0.1 mM measured by […] analysis relative to control cells
[23] = biological target: T1, RNA polymerase II (Mus musculus); test: Inhibition of RNA polymerase II in mouse B16-F1 migrating cells assessed as fold change in Gria4-RNA stability at 0.1 mM measured by ChIP-seq analysis relative to control cells
[24] = biological target: T1, RNA polymerase II (Mus musculus); test: Inhibition of RNA polymerase II in mouse B16-F1 migrating cells assessed as fold change in Brd2-RNA stability at 0.1 mM measured by […] analysis relative to control cells
[25] = biological target: T1, RNA polymerase II (Mus musculus); test: Inhibition of RNA polymerase II in mouse B16-F1 migrating cells assessed as fold change in Shprh-RNA stability at 0.1 mM measured by […] analysis relative to control cells
[26] = biological target: T1, RNA polymerase II (Mus musculus); test: Inhibition of RNA polymerase II in mouse B16-F1 migrating cells assessed as fold change in Ikzf4-RNA stability at 0.1 mM measured by ChIP-seq analysis relative to control cells

CCCc1cc(C)[nH]c(=O)c1CNC(=O)c1cc(-c2ccnc(N3CCN(C)CC3)c2)cc2c1cnn2C(C)C showed a log2FC [1] of 0.7, a log2FC [2] of 1.08 and a log2FC [3] of -0.5. For the same compound, the log2FC [4] was -0.89, the log2FC [5] was -0.39 and the log2FC [6] was -0.72. The log2FC [7] was 0.64, the log2FC [8] was 0.38 and the log2FC [9] was -0.43. The log2FC [10] was -0.62, the log2FC [11] was -0.42 and the log2FC [12] was 0.41. The log2FC [13] was 0.23, the log2FC [14] was 0.51 and the log2FC [15] was 0.38. For the same compound, the log2FC [16] was 0.51.
OC[C@H]1O[C@@H](n2cnc3cc(Cl)c(Cl)cc32)[C@H](O)[C@@H]1O was tested, and the log2FC [17] was -0.84, the log2FC [18] was -0.74 and the log2FC [19] was -0.51. For the same compound, the log2FC [20] was 0.49, the log2FC [21] was -0.62 and the log2FC [22] was -0.48. For the same compound, the log2FC [23] was -0.5, the log2FC [24] was -0.66 and the log2FC [25] was -0.62. It also gave a log2FC [26] of 0.93.
